Consider 29 compounds from ChEMBL document CHEMBL1149253, “Effects of indole fatty alcohols on the differentiation of neural stem cell derived neurospheres” (J Med Chem, 2004).

Assay [1] is described as follows: Differentiation activity of neural stem cell derived neurosphere into neurons at 10 nM after 3 days relative to control. The class given is functional, Homo sapiens. The gist of the method:
(§1)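 Dissociated neurospheres proliferated for 3 days, then 50–100 spheres were plated on polyornithine coverslips to differentiate, with EGF reduced to 2 ng/mL. Compound (ethanol stock, 0.1% ethanol final; ethanol-only control) was added at plating, or daily at 10 nM in proliferation, differentiation or both phases. Spheres were fixed in 4% PFA and immunostained for MAP2/TUJ1 (neurons) and GFAP (astrocytes). Confocal counts were expressed as % of TO-PRO-3-stained cells; >10 spheres per condition, 3–4 independent experiments.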

Assay [2] is described as follows: Hydroxyl radical scavenging activity after 2 hrs by ABTS competition assay. The format is functional. The method in brief:
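In the ABTS competition assay, hydroxyl radicals oxidize ABTS to ABTS•+, read by absorbance at 405 nm. IC50 is the concentration giving 50% decrease in ABTS•+ formed. Values are means of triplicate determinations.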

The species named for assay [3] is Homo sapiens. Description: Mitotic effect on neuronal precursors in neural stem cell derived neurospheres assessed by BrdU incorporation. The format is functional. A general note: Uptake of a labelled nucleoside into DNA is a usual measure of proliferation.
A short description of assay [4]: Decrease in Notch4 mRNA expression in neural stem cell derived neurospheres during differentiation phase at 10 nM by semi-quantitative RT-PCR. The class given is functional. More on the design: scale not given: the % may be the effect or the level left. Particulars: Homo sapiens. The method in brief:
(§2)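 Neurospheres were treated with or without compound at 10 nM during the differentiation phase. Total RNA was then isolated. cDNA was made from 3 μg RNA with M-MLV reverse transcriptase and random hexamers at 37 °C for 1 h. One-tenth of the cDNA was amplified by Taq PCR with gene-specific Notch primers, using GAPDH as internal control (94/55/72 °C, 30 s each). Products were resolved on a 1% agarose gel with ethidium bromide.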

Assay [5] in a line: Decrease in Notch2 mRNA expression in neural stem cell derived neurospheres during differentiation phase at 10 nM by semi-quantitative RT-PCR. The class given is functional. The following applies: Homo sapiens. Set-up: scale not given: the % may be the effect or the level left. The gist of the method:
as §2

Assay [6] is filed under the species Homo sapiens. Nature of the assay: Effect on neural stem cell derived neurospheres assessed as differentiation into astrocytes at 10 nM after 3 days. The format is functional. The method in brief: as §1
A short description of assay [7]: Decrease in Notch3 mRNA expression in neural stem cell derived neurospheres during differentiation phase at 10 nM by semi-quantitative RT-PCR. The format is functional. More on the design: scale not given: the % may be the effect or the level left. Particulars: Homo sapiens. The gist of the method: as §2
Assay [8] can be described thus: Effect on neural stem cell derived neurospheres during proliferation and differentiation phase assessed as increase in number of MAP2 positive cells at 10 nM. The class given is functional, Homo sapiens. The method in brief: as §1
Assay [9] can be described thus: Effect on neural stem cell derived neurospheres during differentiation phase assessed as increase in number of MAP2 positive cells at 10 nM after 3 days. The class given is functional, Homo sapiens. The method in brief:
as §1

Assay [10] is described as follows: Decrease in Notch1 mRNA expression in neural stem cell derived neurospheres during differentiation phase at 10 nM by semi-quantitative RT-PCR. The format is functional. Set-up: scale not given: the % may be the effect or the level left. Particulars: Homo sapiens. The method in brief: as §2
The nature of assay [11]: Effect on neural stem cell derived neurospheres during proliferation phase assessed as increase in number of MAP2 positive cells at 10 nM after 3 days. The format is functional, Homo sapiens. The method in brief: as §1

Activity calls are given as the source filed them. No cut-off for these calls is given here. Some results are limits rather than exact numbers.

Turning to `COc1cccc2[nH]cc(CCCCCCCCCCCCCCCCCCO)c12`, the Activity in assay [1] came out at 110%.
In the case of `CCCCCCCCCCCCCCCc1c[nH]c2ccc(OC)cc12`, the IC50 – broadly, the concentration needed to halve the response being measured – in assay [2] is 207 µM.
Consider `COc1ccc2c(CCCCCCCCCCO)c[nH]c2c1`, for which the Activity in [1] was found to be 110%.
Same read-out and setting: the result for `COc1ccc2c(CCCCCCCCCCCCCCO)c[nH]c2c1` reads 82%; that for `OCCCCCCCCCCCCCCCCCCc1c[nH]c2ccccc12`, 113%.
`COc1ccc2[nH]cc(CCCCCCCCCCCCCCCCO)c2c1OC` returned an Activity in assay [1] of 118%. Further, the IC50 in assay [2] came out at 17 µM.
Regarding `COc1ccc2[nH]cc(CCCCCCCCCCCCCCCCCCO)c2c1OC`, the Activity in assay [1] is 106%.
The same measure, in the same setting: the result for `COc1cccc2[nH]cc(CCCCCCCCCCO)c12` reads 95%.
The same measure, in the same setting: the result for `COc1cccc2[nH]cc(CCCCCCCCCCCCCCO)c12` reads 118%.
On the same count and under the same terms, the result for `OCCCCCCCCCCCCc1c[nH]c2ccccc12` reads 124%.
As for `Cc1c(C)c2c(c(C)c1O)CCC(C)(C(=O)O)O2` (centres undefined) [TROLOX], the IC50 in assay [2] worked out at 600 µM.
In turn, `COc1ccc2[nH]cc(CCCCCCCCCCCCO)c2c1` had an Activity in [1] of 108%.
Consider `COc1cccc2[nH]cc(CCCCCCCCCCCCCCCCO)c12`, for which the Activity in [1] is given as 133%. Also, the IC50 in assay [2] is 23 µM.
`COc1ccc2[nH]cc(CCNC(C)=O)c2c1` [MELATONIN] came in with an Activity in assay [1] of 119%. The IC50 in assay [2] turned out to be 211 µM.
Turning to `OCCCCCCCCCCCCCCc1c[nH]c2ccccc12`, in assay [1], the Activity came out at 118%.
In turn, `COc1ccc2[nH]cc(CCCCCCCCCCCCCCCCO)c2c1` displayed an Activity in assay [1] of 168%. Further, the IC50 in [2] is 34 µM.
In turn, `COc1ccc2c(CCCCCCCCCCCCO)c[nH]c2c1` gave an Activity in assay [1] of 67%.
On the same count and under the same terms, the result for `COc1cccc2[nH]cc(CCCCCCCCCCCCO)c12` reads 98%; that for `COc1ccc2[nH]cc(CCCCCCCCCCO)c2c1`, 109%.
Consider `CC1=C(CCCCCCCCCCCCCCCO)C(C)(C)CCC1=O`, for which the result in assay [2] was inactive.
In the case of `OCCCCCCCCCCc1c[nH]c2ccccc12`, the Activity in assay [1] is on record as 115%.
`COc1cc2[nH]cc(CCCCCCCCCCCCCCCCO)c2cc1OC` registered an Activity in [1] of 113%. This compound also had an IC50 in assay [2] of 34 µM.
For `COc1cc2[nH]cc(CCCCCCCCCCCCCCCCCCO)c2cc1OC`, the Activity in assay [1] came out at 116%.
As for `COc1cccc2c(CCCCCCCCCCCCCCCCO)c[nH]c12`, the IC50 in [2] is 26 µM.
For `COc1ccc2[nH]cc(CCCCCCCCCCCCCCO)c2c1`, the Activity in [1] was 143%.
With `COc1ccc2[nH]cc(CCCCCCCCCCCCCCCCCCO)c2c1`, the outcome in [3] and in assay [6] was inactive. The Activity in [4] is 19%; in assay [5], over 70%; in [1], 169%; in assay [7], over 70%; in assay [8], “<=90%”; in assay [9], “<=90%”. In addition, the Activity in [10] was over 70%; in [11], “<=90%”.
The compound `COc1ccc2c(CCCCCCCCCCCCCCCCCCO)c[nH]c2c1` yielded an Activity in assay [1] of 156%.
On the same count and under the same terms, as for `OCCCCCCCCCCCCCCCCc1c[nH]c2ccccc12`, the figure is 144%.
As to `COc1ccc2c(CCCCCCCCCCCCCCCCO)c[nH]c2c1`, the Activity in assay [1] worked out at 135%. The compound further gave an IC50 in assay [2] of 34 µM.
